Assay results taken from ChEMBL document CHEMBL5058577, “EUbOPEN Chemogenomics Library 2 (Multiplex)” (2022).

Tested on: Fibroblast
Experiment: Multiplex assay against human fibroblast
Assay type: toxicity, cell-based
How it was run: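 Live cells were stained at seeding with Hoechst33342, BioTracker Green Microtubule Cytoskeleton Dye, MitoTracker Red and Annexin V Alexa Fluor 680. Following compound addition, they were imaged on a CQ1 microscope at 37°C and 5% CO2 and gated by CellPathfinder machine learning into Hoechst high-intensity objects or normal cells, with normal cells split into healthy, pyknosed or fragmented nuclei and pyknosed cells into mitotic or apoptotic. Tubulin, mitochondrial-mass and membrane-permeability phenotypes are per cents of healthy-nucleus cells.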

[1] = 12 h, 1 µM, compound concentration 1 uM, replicate 1
[2] = 12 h, 1 µM, compound concentration 1 uM, replicate 2
[3] = 12 h, 10 µM, compound concentration 10 uM, replicate 1
[4] = 12 h, 10 µM, compound concentration 10 uM, replicate 2
[5] = 24 h, 1 µM, compound concentration 1 uM, replicate 1
[6] = 24 h, 1 µM, compound concentration 1 uM, replicate 2
[7] = 24 h, 10 µM, compound concentration 10 uM, replicate 1
[8] = 24 h, 10 µM, compound concentration 10 uM, replicate 2
[9] = 48 h, 1 µM, compound concentration 1 uM, replicate 1
[10] = 48 h, 1 µM, compound concentration 1 uM, replicate 2
[11] = 48 h, 10 µM, compound concentration 10 uM, replicate 1
[12] = 48 h, 10 µM, compound concentration 10 uM, replicate 2

With `CCCCCC(O)/C=C/[C@H]1C(=O)CC(O)C1C/C=C\CCCC(=O)O` (some centres undefined) the “Population Apoptotic (%)” value [1] was 52%, the “Population Fragmented Nuclei (%)” value [1] was 24% and the “Population Healthy Nuclei (%)” value [1] was 65%. The “Population Hoechst High Intensity Objects (%)” value [1] was 1%, the “Population Membrane Permeable-Phenotype (%)” value [1] was 0% and the “Population Mitochondria Different-Phenotype (%)” value [1] was 4%. For the same molecule, the “Population Mitotic Cells (%)” value [1] was 47%, the “Population Normal (%)” value [1] was 98% and the “Population Pyknosed Nuclei (%)” value [1] was 10%. For the same molecule, the “Population Tubulin-Different-Phenotype (%)” value [1] was 19%, the “Total Cell Count” value [1] was 172 and the “Population Apoptotic (%)” value [2] was 50%. The “Population Fragmented Nuclei (%)” value [2] was 40%, the “Population Healthy Nuclei (%)” value [2] was 41% and the “Population Hoechst High Intensity Objects (%)” value [2] was 2%. The “Population Membrane Permeable-Phenotype (%)” value [2] was 7%, the “Population Mitochondria Different-Phenotype (%)” value [2] was 20% and the “Population Mitotic Cells (%)” value [2] was 50%. For the same molecule, the “Population Normal (%)” value [2] was 97%, the “Population Pyknosed Nuclei (%)” value [2] was 18% and the “Population Tubulin-Different-Phenotype (%)” value [2] was 52%. For the same molecule, the “Total Cell Count” value [2] was 169, the “Population Apoptotic (%)” value [3] was 42% and the “Population Fragmented Nuclei (%)” value [3] was 16%. The “Population Healthy Nuclei (%)” value [3] was 69%, the “Population Hoechst High Intensity Objects (%)” value [3] was 0% and the “Population Membrane Permeable-Phenotype (%)” value [3] was 0%. For the same molecule, the “Population Mitochondria Different-Phenotype (%)” value [3] was 1%, the “Population Mitotic Cells (%)” value [3] was 57% and the “Population Normal (%)” value [3] was 99%. The “Population Pyknosed Nuclei (%)” value [3] was 13%, the “Population Tubulin-Different-Phenotype (%)” value [3] was 16% and the “Total Cell Count” value [3] was 139. For the same molecule, the “Population Apoptotic (%)” value [4] was 34%, the “Population Fragmented Nuclei (%)” value [4] was 20% and the “Population Healthy Nuclei (%)” value [4] was 56%. The “Population Hoechst High Intensity Objects (%)” value [4] was 2%, the “Population Membrane Permeable-Phenotype (%)” value [4] was 3% and the “Population Mitochondria Different-Phenotype (%)” value [4] was 7%. The “Population Mitotic Cells (%)” value [4] was 65%, the “Population Normal (%)” value [4] was 97% and the “Population Pyknosed Nuclei (%)” value [4] was 23%. For the same molecule, the “Population Tubulin-Different-Phenotype (%)” value [4] was 41%, the “Total Cell Count” value [4] was 101 and the “Population Apoptotic (%)” value [5] was 35%. For the same molecule, the “Population Fragmented Nuclei (%)” value [5] was 20%, the “Population Healthy Nuclei (%)” value [5] was 70% and the “Population Hoechst High Intensity Objects (%)” value [5] was 0%. The “Population Membrane Permeable-Phenotype (%)” value [5] was 0%, the “Population Mitochondria Different-Phenotype (%)” value [5] was 2% and the “Population Mitotic Cells (%)” value [5] was 64%. The “Population Normal (%)” value [5] was 99%, the “Population Pyknosed Nuclei (%)” value [5] was 8% and the “Population Tubulin-Different-Phenotype (%)” value [5] was 21%. For the same molecule, the “Total Cell Count” value [5] was 169, the “Population Apoptotic (%)” value [6] was 50% and the “Population Fragmented Nuclei (%)” value [6] was 41%. For the same molecule, the “Population Healthy Nuclei (%)” value [6] was 50%, the “Population Hoechst High Intensity Objects (%)” value [6] was 1% and the “Population Membrane Permeable-Phenotype (%)” value [6] was 4%. The “Population Mitochondria Different-Phenotype (%)” value [6] was 10%, the “Population Mitotic Cells (%)” value [6] was 50% and the “Population Normal (%)” value [6] was 98%. For the same molecule, the “Population Tubulin-Different-Phenotype (%)” value [6] was 47%, the “Total Cell Count” value [6] was 184 and the “Population Apoptotic (%)” value [7] was 61%. The “Population Fragmented Nuclei (%)” value [7] was 17%, the “Population Healthy Nuclei (%)” value [7] was 72% and the “Population Hoechst High Intensity Objects (%)” value [7] was 2%. The “Population Membrane Permeable-Phenotype (%)” value [7] was 1%, the “Population Mitochondria Different-Phenotype (%)” value [7] was 3% and the “Population Mitotic Cells (%)” value [7] was 38%. For the same molecule, the “Population Normal (%)” value [7] was 97%, the “Population Pyknosed Nuclei (%)” value [7] was 9% and the “Population Tubulin-Different-Phenotype (%)” value [7] was 21%. The “Total Cell Count” value [7] was 138, the “Population Apoptotic (%)” value [8] was 33% and the “Population Fragmented Nuclei (%)” value [8] was 18%. For the same molecule, the “Population Healthy Nuclei (%)” value [8] was 59%, the “Population Hoechst High Intensity Objects (%)” value [8] was 4% and the “Population Membrane Permeable-Phenotype (%)” value [8] was 3%. For the same molecule, the “Population Mitochondria Different-Phenotype (%)” value [8] was 1%, the “Population Mitotic Cells (%)” value [8] was 66% and the “Population Normal (%)” value [8] was 95%. For the same molecule, the “Population Pyknosed Nuclei (%)” value [8] was 21%, the “Population Tubulin-Different-Phenotype (%)” value [8] was 29% and the “Total Cell Count” value [8] was 101. The “Population Apoptotic (%)” value [9] was 50%, the “Population Fragmented Nuclei (%)” value [9] was 27% and the “Population Healthy Nuclei (%)” value [9] was 66%. The “Population Hoechst High Intensity Objects (%)” value [9] was 3%, the “Population Membrane Permeable-Phenotype (%)” value [9] was 0% and the “Population Mitochondria Different-Phenotype (%)” value [9] was 2%. For the same molecule, the “Population Mitotic Cells (%)” value [9] was 50%, the “Population Normal (%)” value [9] was 96% and the “Population Pyknosed Nuclei (%)” value [9] was 5%. For the same molecule, the “Population Tubulin-Different-Phenotype (%)” value [9] was 19%, the “Total Cell Count” value [9] was 175 and the “Population Apoptotic (%)” value [10] was 30%. For the same molecule, the “Population Fragmented Nuclei (%)” value [10] was 47%, the “Population Healthy Nuclei (%)” value [10] was 46% and the “Population Hoechst High Intensity Objects (%)” value [10] was 2%. The “Population Membrane Permeable-Phenotype (%)” value [10] was 3%, the “Population Mitochondria Different-Phenotype (%)” value [10] was 7% and the “Population Mitotic Cells (%)” value [10] was 70%. For the same molecule, the “Population Normal (%)” value [10] was 97%, the “Population Tubulin-Different-Phenotype (%)” value [10] was 42% and the “Total Cell Count” value [10] was 186. For the same molecule, the “Population Apoptotic (%)” value [11] was 63%, the “Population Fragmented Nuclei (%)” value [11] was 17% and the “Population Healthy Nuclei (%)” value [11] was 74%. For the same molecule, the “Population Hoechst High Intensity Objects (%)” value [11] was 4%, the “Population Membrane Permeable-Phenotype (%)” value [11] was 0% and the “Population Mitochondria Different-Phenotype (%)” value [11] was 0%. For the same molecule, the “Population Mitotic Cells (%)” value [11] was 36%, the “Population Normal (%)” value [11] was 95% and the “Population Pyknosed Nuclei (%)” value [11] was 8%. For the same molecule, the “Population Tubulin-Different-Phenotype (%)” value [11] was 14%, the “Total Cell Count” value [11] was 141 and the “Population Apoptotic (%)” value [12] was 33%. For the same molecule, the “Population Fragmented Nuclei (%)” value [12] was 30%, the “Population Healthy Nuclei (%)” value [12] was 61% and the “Population Hoechst High Intensity Objects (%)” value [12] was 0%. For the same molecule, the “Population Membrane Permeable-Phenotype (%)” value [12] was 6%, the “Population Mitochondria Different-Phenotype (%)” value [12] was 3% and the “Population Mitotic Cells (%)” value [12] was 66%. The “Population Normal (%)” value [12] was 99%, the “Population Tubulin-Different-Phenotype (%)” value [12] was 47% and the “Total Cell Count” value [12] was 104.
